For 14 compounds, Activity and IC50 results are on record in ChEMBL document CHEMBL1147872, “Syntheses of new tetrasubstituted thiophenes as novel anti-inflammatory agents” (Eur J Med Chem, 2007).

Structures are written as SMILES. Converted amounts (≈) assume the structure as drawn. The source made the active and inactive calls. No cut-off for these calls is given here.

Common to all, as to assay type: functional
Assay [1] is described as follows: Antioxidant activity assessed as nitric oxide radical scavenging activity at 20 ug/ml after 150 mins. A digest of the protocol: (§1)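 Sodium nitroprusside (10 mmol) in PBS at physiological pH was incubated with sample at 25 °C for 150 min in a 3 ml reaction. Aliquots taken every 30 min were mixed 1:1 with Griess reagent (1% sulphanilamide, 0.1% naphthylethylenediamine in 2% H3PO4), and absorbance was read at 546 nm. Runs were done in triplicate, and % scavenging was calculated against the blank.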

Assay [2] can be described thus: Antioxidant activity assessed as nitric oxide radical scavenging activity at 35 ug/ml after 150 mins. In short, it runs like this:
as §1

A short description of assay [3]: Antioxidant activity assessed as nitric oxide radical scavenging activity at 30 ug/ml after 150 mins. In short, it runs like this: as §1
The subject of assay [4] is Rattus norvegicus. In words: Antiinflammatory activity in Albino rat assessed as protection against carrageenan-induced hind paw oedema at 20 mg/kg, po after 3 hrs. A digest of the protocol:
(§2)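 Rats (150–250 g, either sex) were fasted 18 h and grouped in sixes. Compounds or standards were given orally as a suspension in 5% DMSO. After 1 h, 0.1 ml of 1% carrageenin was injected subplantar into the right hind paw. Paw volume was read by mercury plethysmometer at once and at 3 h. % protection = 100(1−Vt/Vc) versus vehicle.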
A general note: Carrageenan injected into the paw causes an acute inflammation.

The nature of assay [5]: Antioxidant activity assessed as nitric oxide radical scavenging activity at 15 ug/ml after 150 mins. A digest of the protocol: as §1
The nature of assay [6]: Antioxidant activity assessed as nitric oxide radical scavenging activity at 10 ug/ml after 150 mins. In short, it runs like this:
as §1

Assay [7] relates to Rattus norvegicus. In words: Antiinflammatory activity in Albino rat assessed as protection against carrageenan-induced hind paw oedema at 10 mg/kg, po after 3 hrs. In short, it runs like this:
as §2

A further assay relates to Mus musculus. The assay can be described thus: Analgesic activity in Albino mouse assessed as protection against acetic acid-induced writhing at 10 mg/kg, ip within 30 mins. The settings on record: route intraperitoneal. In short, it runs like this:
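Mice (20–25 g, either sex) starved 16 h, six per group, given 10 mg/kg i.p.; vehicle control received 1% DMSO at 0.5 ml/100 g. After 1 h, 0.1 ml of 3% acetic acid was given. Writhes were counted over 30 min, and the group mean was expressed as % inhibition versus control. Student's t-test was used.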
For orientation: An intraperitoneal irritant provokes the stretching counted in writhing tests.

A short description of assay [8]: Antioxidant activity assessed as nitric oxide radical scavenging activity at 25 ug/ml after 150 mins. In short, it runs like this: as §1
Assay [9] can be described thus: Inhibition of nitric oxide radical scavenging activity. A digest of the protocol: as §1
A short description of assay [10]: Antioxidant activity assessed as nitric oxide radical scavenging activity at 5 ug/ml after 150 mins. A digest of the protocol: as §1
Assay [11] deals with Rattus norvegicus. The assay can be described thus: Antiinflammatory activity in Albino rat assessed as protection against carrageenan-induced hind paw oedema at 40 mg/kg, po after 3 hrs. In short, it runs like this: as §2

For orientation: IC50 means the concentration that gives 50% inhibition. Higher therefore signals a need for much substance. Take `COC(=O)c1c(Nc2ccccc2)sc(C(=O)c2ccc(C)cc2)c1C`: the Activity in assay [1] amounted to 6.06%; in assay [2], 10.2%; in assay [3], 9.35%; in the assay on Rattus norvegicus [4], 49%; in assay [5] it was 4.59%; in [6] it was 3.16%. For the same compound, the Activity with Rattus norvegicus [7] was found to be 43%; in the assay on Mus musculus, 27%; in assay [8] it was 8.16%; in assay [10], 2.08%; in the assay on Rattus norvegicus [11], 53%. Moreover, the IC50 in assay [9] was 171.43 µg/mL (≈ 469 µM).

With `COC(=O)c1c(Nc2ccc(F)cc2)sc(C(=O)c2ccc(OC)cc2)c1C`, the Activity was 18.1% in assay [1]; 25.6% in assay [2]; 23.2% in assay [3]; 53% with Rattus norvegicus [4]; 15.2% in assay [5]; 14% in assay [6]. In addition, the Activity worked out at 36% in the assay with Rattus norvegicus [7]; 40% in the assay on Mus musculus; 20.2% in assay [8]; 5.28% in assay [10]; 58% in the assay with Rattus norvegicus [11]. Besides, the IC50 in assay [9] stood at 74.17 µg/mL (≈ 186 µM).

For the compound `COc1ccc(Nc2sc(C(=O)c3ccc(OC)cc3)c(C)c2C(=O)O)cc1`, the Activity in [1] stood at 32.5%; in [2], 51%; in assay [3], 41.2%; in the assay with Rattus norvegicus [4], 75%; in [5] it was 30.6%; in [6], 23.5%. For the same compound, the Activity in the assay on Rattus norvegicus [7] is 72%; in the assay with Mus musculus, 22%; in [8], 38.5%; in assay [10], 20.1%; with Rattus norvegicus [11] it was 69%. For the same compound, the 50% inhibitory concentration (IC50) in assay [9] is 36.57 µg/mL (≈ 92 µM).

With `COC(=O)c1c(Nc2ccc(Cl)cc2)sc(C(=O)c2ccc(OC)cc2)c1C`, the result in assay [1], in [2], in [3], in assay [5], in assay [6] and in assay [8] was inactive. In addition, the result in assay [9] and in assay [10] was inactive. Also, the Activity with Rattus norvegicus [4] is 40%; with Rattus norvegicus [7], 42%; with Mus musculus it was 60%; in the assay on Rattus norvegicus [11], 39%.

For the compound `COc1ccc(C(=O)c2sc(Nc3ccc(C)cc3)c(C(=O)O)c2C)cc1`, the result in [1], in [2], in assay [3], in assay [5], in assay [6] and in assay [8] was inactive. Further, the outcome in assay [9] and in assay [10] was inactive. Besides, the Activity in the assay with Rattus norvegicus [4] was determined as 63%; in the assay on Rattus norvegicus [7], 56%; with Mus musculus, 26%; in the assay on Rattus norvegicus [11], 62%.

Turning to `COC(=O)c1c(Nc2ccc(F)cc2)sc(C(=O)c2ccc(C)cc2)c1C`, the result in [1], in assay [2], in assay [3], in [5], in assay [6] and in assay [8] was inactive. Further, the outcome in assay [9] and in [10] was inactive. The Activity in the assay on Rattus norvegicus [4] was 46%; with Rattus norvegicus [7] it was 38%; with Mus musculus, 37%; in the assay with Rattus norvegicus [11] it was 23%.

Take `COC(=O)c1c(Nc2ccccc2)sc(C(=O)c2ccc(OC)cc2)c1C`: the Activity came out at 32.4% in [1]; 63% in assay [2]; 48.1% in assay [3]; 70% in the assay with Rattus norvegicus [4]; 28.6% in assay [5]; 18% in assay [6]. The Activity with Rattus norvegicus [7] was 69%; in the assay on Mus musculus, 55%; in [8] it was 36.9%; in [10], 13.3%; with Rattus norvegicus [11], 73%. The compound further gave a half-maximal inhibitory concentration (IC50) in [9] of 30.08 µg/mL (≈ 78.9 µM).

Consider `COc1ccc(C(=O)c2sc(Nc3ccccc3)c(C(=O)O)c2C)cc1`, for which the Activity in assay [1] turned out to be 41.2%; in assay [2], 61.2%; in assay [3], 59.5%; in the assay with Rattus norvegicus [4], 80%; in assay [5], 36.5%; in [6] it was 24.7%. Besides, the Activity worked out at 79% with Rattus norvegicus [7]; 30% with Mus musculus; 52.6% in [8]; 19.6% in assay [10]; 70% in the assay with Rattus norvegicus [11]. Besides, the IC50 in assay [9] was 25.2 µg/mL (≈ 68.6 µM).

`Cc1ccc(Nc2sc(C(=O)c3ccc(C)cc3)c(C)c2C(=O)O)cc1`: the result in assay [1], in assay [2], in assay [3], in assay [5], in assay [6] and in assay [8] was inactive. In addition, the outcome in [9] and in assay [10] was inactive. In addition, the Activity was found to be 38% with Rattus norvegicus [4], 35% with Rattus norvegicus [7], 18% in the assay with Mus musculus and 38% in the assay on Rattus norvegicus [11].

Consider `COC(=O)c1c(Nc2ccc(OC)cc2)sc(C(=O)c2ccc(OC)cc2)c1C`, for which the Activity in [1] is 12%; in [2] it was 25.1%; in assay [3] it was 20.5%; in the assay with Rattus norvegicus [4] it was 72%; in assay [5] it was 7.8%; in assay [6], 5.9%. Moreover, the Activity in the assay on Rattus norvegicus [7] came out at 71%; in the assay with Mus musculus, 40%; in [8], 15.4%; in [10], 4.29%; with Rattus norvegicus [11] it was 76%. Further, in [9], the IC50 amounted to 72.21 µg/mL (≈ 175 µM).

For `COC(=O)c1c(Nc2ccc(C)cc2)sc(C(=O)c2ccc(OC)cc2)c1C`, the outcome in assay [1], in [2], in assay [3], in assay [5], in assay [6] and in assay [8] was inactive. Further, the result in assay [9] and in assay [10] was inactive. For the same compound, the Activity was 63% in the assay with Rattus norvegicus [4], 50% in the assay with Rattus norvegicus [7], 45% with Mus musculus and 70% in the assay with Rattus norvegicus [11].

`Cc1ccc(C(=O)c2sc(Nc3ccccc3)c(C(=O)O)c2C)cc1`: the Activity in [1] was found to be 2.68%; in assay [2], 5.55%; in [3] it was 5.13%; in the assay on Rattus norvegicus [4] it was 47%; in assay [5], 1.25%; in [6], 0.85%. Besides, the Activity with Rattus norvegicus [7] is 45%; in the assay on Mus musculus, 17%; in assay [8], 4.35%; in assay [10], 0.26%; in the assay on Rattus norvegicus [11] it was 42%. In [9], this compound came in with an IC50 of 259.47 µg/mL (≈ 738 µM).

For the compound `COc1ccc(C(=O)c2sc(Nc3ccc(F)cc3)c(C(=O)O)c2C)cc1`, the Activity in assay [1] worked out at 3.58%; in assay [2] it was 12.8%; in assay [3] it was 10.5%; with Rattus norvegicus [4], 57%; in [5], 1.98%; in [6], 0.98%. Also, the Activity with Rattus norvegicus [7] was determined as 57%; in the assay with Mus musculus, 28%; in assay [8] it was 8.36%; in assay [10] it was 0.1%; in the assay on Rattus norvegicus [11], 54%. This compound returned an IC50 in [9] of 118.32 µg/mL (≈ 307 µM).

Regarding `Cc1ccc(C(=O)c2sc(Nc3ccc(Cl)cc3)c(C(=O)O)c2C)cc1`, the result in assay [1], in [2], in assay [3], in assay [5], in assay [6] and in assay [8] was inactive. The result in assay [9] and in assay [10] was inactive. In addition, the Activity in the assay with Rattus norvegicus [4] was determined as 68%; in the assay on Rattus norvegicus [7], 63%; in the assay with Mus musculus it was 24%; in the assay with Rattus norvegicus [11], 59%.
